# Results from different studies.
# Protocols differ between the studies behind these lines.
# CARM1: Histone-arginine methyltransferase CARM1 (CARM1, Homo sapiens, UniProt Q86X55)
# ADORA1: Adenosine receptor A1 (ADORA1, Homo sapiens, UniProt P30542)
# ache: Acetylcholinesterase (ache, Electrophorus electricus, UniProt O42275)
SMILES,target,test,test system,setting,inhibition [%]
COc1ccc2[nH]cc(/C=C/c3ccc(O)cc3)c2c1,"Amyloid-beta precursor protein, monomer (APP, Homo sapiens, UniProt P05067)","amyloid aggregation, inhibitor, fluorescence",,25 µM,44
Nc1ncnc2c1ncn2[C@@H]1O[C@H](CSCCNC(=O)NCc2ccccc2)[C@@H](O)[C@H]1O,CARM1,"enzyme activity, inhibitor, radiometric",,10 µM,> 95
CC/C(=N\NC(=O)NCc1cccc(O)c1)c1ccc(O)c(C)c1O,"Ribosomal protein S6 kinase beta-2 (RPS6KB2, Homo sapiens, UniProt Q9UBS0)","enzyme activity, inhibitor",,0.1 µM,22.7
CCN(c1cc(C#CCN2CCOCC2)cc(C(=O)NCc2c(C)cc(C)[nH]c2=O)c1C)[C@H]1CC[C@H](N(C)CCOC)CC1,CARM1,"enzyme activity, inhibitor",,1 µM,-3
O=C(c1ccc(F)cc1)N(Cc1ccccc1)C1CCCCC1,ADORA1,cell-free assay,,10 µM,8
COc1cc2c(cc1OC)C(=O)N(Cc1cccc(N3CCCCC3)n1)C2,ache,"enzyme activity, inhibitor",,1 µM,18.8
COc1cc(NC(C)=O)c(Cl)cc1C(=O)Nc1nccs1,ADORA1,cell-free assay,,10 µM,25.2
O=C(NC1C2CCN(CC2)C1Cc1cccnc1)c1cc2ccccc2o1 (centres unmarked),"5-hydroxytryptamine receptor 3A (Htr3a, Mus musculus, UniProt P23979)","ligand displacement, radioligand",,10 µM,59
COc1cc2c(cc1OC)C(=O)N(CC1CCN(CC3CCNC3)CC1)C2 (centres unmarked),ache,"enzyme activity, inhibitor",,1 µM,4.86
O=C1N=C(N2CCCCN2)S/C1=C\c1ccc(F)cc1O,"Neuromedin-K receptor (TACR3, Homo sapiens, UniProt P29371)","ligand displacement, radioligand",,10 µM,< 10
O[C@@H]1[C@H](O)CO[C@H]1n1cnc2c(NCc3cccc(F)c3)nc(Cl)nc21,ADORA1,"ligand displacement, radioligand",,"10 µM, cell membranes",10
CCN1CCN(Cc2ccc(NC(=O)c3ccc(C)c(Oc4ccnc5[nH]ccc45)c3)cc2C(F)(F)F)CC1,"Serine/threonine-protein kinase/endoribonuclease IRE1 (ERN1, Homo sapiens, UniProt O75460)","target engagement in cells, inhibitor, chemoproteomics",Huh-7,1 µM,-16.7
COc1cc2c(cc1OC)C(=O)N(Cc1ccncc1)C2,ache,"enzyme activity, inhibitor",,1 µM,2.62
O[C@@H]1[C@H](O)CO[C@H]1n1cnc2c(NCc3cccc(I)c3)nc(Cl)nc21,ADORA1,"ligand displacement, radioligand",,"10 µM, cell membranes",< 10
COc1cc2c(cc1OC)C(=O)N(CC1CCN(Cc3cccnc3)CC1)C2,ache,"enzyme activity, inhibitor",,1 µM,-0.52
C1=CSC(=C2SC=CS2)S1,"Ubiquitin carboxyl-terminal hydrolase 5 (USP5, Homo sapiens, UniProt P45974)","enzyme activity, inhibitor",,17 µM,54
COc1cc2c(cc1OC)C(=O)N(CC1CCN(Cc3ccccc3)CC1)C2,ache,"enzyme activity, inhibitor",,1 µM,20.4
c1cc2cc(C3=NCCN3)ccc2cc1C1=NCCN1,"Rac GTPase-activating protein 1 (Homo sapiens, UniProt Q9H0H5)","enzyme activity, inhibitor, ADP detection",,10 µM,50.4
O[C@@H]1[C@H](O)CO[C@H]1n1cnc2c(NCc3cccc(Br)c3)nc(Cl)nc21,ADORA1,"ligand displacement, radioligand",,"10 µM, cell membranes",< 10
COc1cc2c(cc1OC)C(=O)N(CC1CCNCC1)C2,ache,"enzyme activity, inhibitor",,1 µM,2.49
